Laboratory results published in ChEMBL document CHEMBL1799941 (J Med Chem, 2011).
The source made the active and inactive calls.

Experiments:
[1] = molecular target: T1, Cholesteryl ester transfer protein (Homo sapiens) (UniProt P11597); assay: Inhibition of human recombinant CETP-mediated cholesteryl ester transfer activity at 100 uM after 1 hr by fluorescent cholesteryl esters transfer assay relative to control
T1 sequence (whole entry): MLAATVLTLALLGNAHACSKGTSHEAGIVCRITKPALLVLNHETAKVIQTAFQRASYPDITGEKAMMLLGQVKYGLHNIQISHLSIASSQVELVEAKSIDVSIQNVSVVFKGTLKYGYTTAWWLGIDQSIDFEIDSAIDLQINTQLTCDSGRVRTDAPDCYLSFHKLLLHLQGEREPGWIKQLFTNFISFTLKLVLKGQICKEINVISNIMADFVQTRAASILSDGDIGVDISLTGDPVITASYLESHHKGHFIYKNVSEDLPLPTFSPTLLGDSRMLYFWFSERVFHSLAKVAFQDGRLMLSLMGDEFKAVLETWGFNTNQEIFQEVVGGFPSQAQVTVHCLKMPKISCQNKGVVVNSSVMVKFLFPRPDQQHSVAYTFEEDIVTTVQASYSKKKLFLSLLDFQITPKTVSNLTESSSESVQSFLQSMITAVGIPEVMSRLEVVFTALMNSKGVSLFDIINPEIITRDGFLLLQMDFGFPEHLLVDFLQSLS

[2] = system: Mus musculus; assay: Increase in HDL-cholesterol level in C57BL/6 mouse expressing cynomolgus monkey CETP gene assessed as change in HDL-C level at 10 mg/kg, po BID measured 24 hrs after first dose; assay type: functional
[3] = molecular target: T2, Cholesteryl ester transfer protein (Homo sapiens, UniProt P11597); assay: Inhibition of human recombinant CETP-mediated cholesteryl ester transfer activity after 1 hr by fluorescent cholesteryl esters transfer assay
T2 sequence (P11597 whole entry): T1 sequence (whole entry)

[4] = Blood clearance in C57BL/6 mouse at 0.6 mg/kg, iv and 2 mg/kg, po; assay type: ADME, organism-based; conditions: whole blood
Procedure, shortened: (§1)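 Male C57BL/6 mice. IV dosing at 0.6 mg/kg, formulated in DMSO:PEG400:water (10:55:35, v/v/v). Oral dosing at 2 mg/kg, formulated in DMSO:cremophor:saline (2:4:94, v/v/v). Reported parameters were blood clearance, volume of distribution, terminal half-life, IV- and PO-normalized AUC, Cmax and Tmax in plasma after oral dosing, and oral bioavailability.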

[5] = system: Mus musculus; assay: Terminal half life in C57BL/6 mouse at 0.6 mg/kg, iv and 2 mg/kg, po; assay type: ADME, organism-based; conditions: in vivo; procedure, shortened: as §1
[6] = system: Mus musculus; assay: Increase in HDL-cholesterol level in C57BL/6 mouse expressing cynomolgus monkey CETP gene assessed as change in HDL-C level at 0.3 mg/kg, po BID measured 24 hrs after first dose; assay type: functional
Procedure, shortened: (§2)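 Baseline retro-orbital bleed. Oral BID dosing in DMSO/cremophor/saline (4:4:92). Euthanized 24 h after the first dose with cardiac-puncture bleed. HDL-C by enzymatic kit on pre- and post-dose samples. Change from baseline reported as mean ± SEM, 9 mice per dose.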

[7] = system: Mus musculus; assay: Dose-normalized AUC in C57BL/6 mouse at 2 mg/kg, po; assay type: ADME, organism-based; set-up: dose 2 mg/kg, route oral; conditions: in vivo; procedure, shortened: as §1
[8] = system: Mus musculus; assay: Increase in HDL-cholesterol level in C57BL/6 mouse expressing cynomolgus monkey CETP gene assessed as change in HDL-C level at 1 mg/kg, po BID measured 24 hrs after first dose; assay type: functional; procedure, shortened: as §2
[9] = system: Mus musculus; assay: Dose-normalized AUC in C57BL/6 mouse at 0.6 mg/kg, iv; assay type: ADME, organism-based; set-up: dose 0.6 mg/kg, route intravenous; conditions: in vivo; procedure, shortened: as §1
[10] = Tmax in C57BL/6 mouse at 2 mg/kg, po; assay type: ADME, organism-based; set-up: dose 2 mg/kg, route oral; conditions: in vivo; procedure, shortened: as §1
[11] = Cmax in C57BL/6 mouse at 2 mg/kg, po; assay type: ADME, organism-based; set-up: dose 2 mg/kg, route oral; conditions: in vivo; procedure, shortened: as §1
[12] = system: Mus musculus; assay: Increase in HDL-cholesterol level in C57BL/6 mouse expressing cynomolgus monkey CETP gene assessed as change in HDL-C level administered orally twice daily and measured 24 hrs after first dose; assay type: functional, organism-based
Procedure, shortened: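 Pre-dose retro-orbital bleed. Dosed 10 mg/kg PO BID at 0 and 7 h in DMSO/cremophor/saline (4:4:92). Terminal cardiac-puncture bleed at 24 h. HDL-C by enzymatic kit; change from baseline, mean of 5 mice. A change of 5 mg/dL or less was generally considered not significant.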

[13] = Oral bioavailability in C57BL/6 mouse at 2 mg/kg; assay type: ADME, organism-based; conditions: in vivo; procedure, shortened: as §1
[14] = Volume of distribution in C57BL/6 mouse at 0.6 mg/kg, iv and 2 mg/kg, po; assay type: ADME, organism-based; conditions: in vivo; procedure, shortened: as §1
[15] = system: Mus musculus; assay: Increase in HDL-cholesterol level in C57BL/6 mouse expressing cynomolgus monkey CETP gene assessed as change in HDL-C level at 3 mg/kg, po BID measured 24 hrs after first dose; assay type: functional; procedure, shortened: as §2

For `COc1cc(F)c(C(C)C)cc1-c1ccc(C(F)(F)F)cc1CN1C(=O)O[C@H](c2cc(C(F)(F)F)cc(C(F)(F)F)c2)C1(C)C`, the inhibition [1] was 94% and the Activity [2] was 17 mg/dL.
`COC(=O)N(Cc1cc(C(F)(F)F)cc(C(F)(F)F)c1)Cc1cc(C(F)(F)F)ccc1-c1cc(C(C)C)c(F)cc1OC` gave an inhibition [1] of 88% and an Activity [2] of 15 mg/dL.
Work on `CC[C@H]1[C@@H](c2cc(C(F)(F)F)cc(C(F)(F)F)c2)OC(=O)N1Cc1cc(C(F)(F)F)ccc1-c1cc(C(C)C)ccc1OC` (racemic) yielded an inhibition [1] of 87% and an IC50 [3] of 268 nM.
For `COc1ccc(C(C)C)cc1-c1ccc(C(F)(F)F)cc1CN1C(=O)O[C@@H](c2ccccc2)[C@H]1C`, the inhibition [1] was 90% and the IC50 [3] was 5670 nM.
Work on `COc1cc(F)c(C(C)C)cc1-c1ccc(C(F)(F)F)cc1CN1C(=O)O[C@](C)(c2cc(C(F)(F)F)cc(C(F)(F)F)c2)[C@@H]1C` yielded an inhibition [1] of 46%.
Compound `COc1cc(F)c(C(C)C)cc1-c1ccc(C(F)(F)F)cc1CN1C(=O)O[C@@H](c2cc(C(F)(F)F)cc(C(F)(F)F)c2)C1(C)C` has an inhibition [1] of 21%.
`COc1ccc(C(C)C)cc1-c1ccc(C(F)(F)F)cc1CN1C(=O)O[C@H](c2cc(C(F)(F)F)cc(C(F)(F)F)c2)[C@H]1C` gave an inhibition [1] of 90%.
For `COc1ccc(C(C)C)cc1-c1ccc(C(F)(F)F)cc1CN1C(=O)O[C@@H](c2cc(C(F)(F)F)cc(C(F)(F)F)c2)[C@@H]1C`, the inhibition [1] was 20%.
Work on `COc1ccc(C(C)C)cc1-c1ccc(C(F)(F)F)cc1CN1C(=O)O[C@@H](c2cc(C(F)(F)F)cc(C(F)(F)F)c2)[C@H]1C` yielded an inhibition [1] of 8%.
With `COc1ccc(C(C)C)cc1-c1ccc(C(F)(F)F)cc1CN1C[C@@H](c2cc(C(F)(F)F)cc(C(F)(F)F)c2)OC1=O` the inhibition [1] was 93%, the IC50 [3] was 93 nM and the Activity [2] was “inactive”.
Compound `COc1cc(F)c(C(C)C)cc1-c1ccc(C(F)(F)F)cc1CN1C[C@@H](c2cc(C(F)(F)F)cc(C(F)(F)F)c2)OC1=O` has an inhibition [1] of 97%, an IC50 [3] of 25.6 nM and an Activity [2] of 6.3 mg/dL.
In the case of `COc1cc(F)c(C(C)C)cc1-c1ccc(C(F)(F)F)cc1CN1C(=O)O[C@H](c2cc(C(F)(F)F)cc(C(F)(F)F)c2)[C@@H]1C` [ANACETRAPIB], the clearance [4] is reported as 11 mL/min/kg, the “beta t1/2” value [5] is reported as 3.6 h and the Activity [6] is reported as 14 mg/dL. It also gave an AUC/dose [7] of 0.356 µM·kg·h/mg, an Activity [8] of 16.4 mg/dL and an AUC/dose [9] of 2.4 µM·kg·h/mg. For the same compound, the Tmax [10] was 1 h, the Cmax [11] was 280 nM and the Activity [12] was “Dose-dependent effect”. For the same compound, the bioavailability [13] was 15%, the Vd [14] was 2 L/kg and the Activity [15] was 21.7 mg/dL.
`COC(=O)N(Cc1cc(C(F)(F)F)cc(C(F)(F)F)c1)Cc1cc(C(F)(F)F)ccc1-c1cc(C(C)C)ccc1OC` showed an inhibition [1] of 87%, an IC50 [3] of 126 nM and an Activity [2] of 15 mg/dL.
`COc1ccc(C(C)C)cc1-c1ccc(C(F)(F)F)cc1CN1C(=O)O[C@H](c2ccccc2)[C@@H]1C` showed an inhibition [1] of 94%, an IC50 [3] of 39.3 nM and an Activity [2] of 6.3 mg/dL.
In the case of `CC[C@@H]1[C@@H](c2cc(C(F)(F)F)cc(C(F)(F)F)c2)OC(=O)N1Cc1cc(C(F)(F)F)ccc1-c1cc(C(C)C)ccc1OC` (racemic), the inhibition [1] is reported as 49%.
